Among the data in ChEMBL document CHEMBL5712905, “H3K27M induces defective chromatin spread of PRC2-mediated repressive H3K27me2/me3 and is essential for glioma tumorigenesis” (2019) are Activity_index, inhibition and Activity values, retold here.

Calls of active or inactive are those of the source. No cut-off for these calls is given here.

The subject of test [1] is BT-245. In words: Growth inhibition of human BT-245 cells expressing mutant K27M at 3 uM assessed as normalized cell index after 7 days by Alamar blue assay relative to control. Particulars: time 7 day. It counts as functional. A digest of the protocol:
(§1)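 Tumor-derived cells were grown in NS-A proliferation medium with bFGF (10 ng/mL), rhEGF (20 ng/mL) and heparin on poly-L-ornithine/laminin coating. They were plated at 7000 cells/well and exposed to EZH2 inhibitor (0.5–10 uM) or DMSO vehicle for 7 days, with media changed every 3 days. Alamar blue was added on day 7 for 6 h and absorbance read at 570 and 600 nm. Percent difference versus untreated growth control was derived from an extinction-coefficient formula; values are the mean of three replicates ± SEM.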

The test system of test [2] is BT-245. In words: Growth inhibition of K27M knock-out human BT-245 cells at 3 uM assessed as normalized cell index after 7 days by Alamar blue assay relative to control. It counts as functional. Particulars: time 7 day. A digest of the protocol: as §1
In test [3] the target is Histone-lysine N-methyltransferase EZH2 (Homo sapiens) (UniProt Q15910). Kind of test: Inhibition of EZH2 in human BT-245 cells expressing mutant K27M assessed as decrease in H3K27me2 deposition by western blot method. The format is cell-based.
Chain of Histone-lysine N-methyltransferase EZH2 (Homo sapiens) (Q15910 whole entry, looked up): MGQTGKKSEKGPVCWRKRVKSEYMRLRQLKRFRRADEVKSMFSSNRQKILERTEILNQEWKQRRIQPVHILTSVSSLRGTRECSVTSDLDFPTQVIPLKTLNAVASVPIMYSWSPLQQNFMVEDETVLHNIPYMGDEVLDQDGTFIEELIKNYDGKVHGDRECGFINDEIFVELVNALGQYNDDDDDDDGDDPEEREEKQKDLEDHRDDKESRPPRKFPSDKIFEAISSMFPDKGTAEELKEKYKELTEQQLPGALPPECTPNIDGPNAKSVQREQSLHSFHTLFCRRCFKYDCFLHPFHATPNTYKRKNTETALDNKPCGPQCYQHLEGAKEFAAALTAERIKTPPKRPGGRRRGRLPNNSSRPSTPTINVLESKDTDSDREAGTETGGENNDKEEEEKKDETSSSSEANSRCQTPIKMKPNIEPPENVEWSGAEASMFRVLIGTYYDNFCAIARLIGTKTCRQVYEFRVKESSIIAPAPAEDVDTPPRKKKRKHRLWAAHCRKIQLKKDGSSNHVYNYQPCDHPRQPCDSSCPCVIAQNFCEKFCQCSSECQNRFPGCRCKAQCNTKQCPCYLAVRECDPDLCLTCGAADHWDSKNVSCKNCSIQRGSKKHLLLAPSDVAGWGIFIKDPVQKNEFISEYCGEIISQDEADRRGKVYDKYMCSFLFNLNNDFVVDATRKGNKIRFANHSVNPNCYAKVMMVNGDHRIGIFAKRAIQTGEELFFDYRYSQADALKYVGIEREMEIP
Test [4] concerns BT-245. In words: Growth inhibition of K27M knock-out human BT-245 cells at 2.5 uM assessed as normalized cell index after 7 days by Alamar blue assay relative to control. The format is functional. The note with it: time 7 day. A digest of the protocol: as §1
Test [5] has as its system BT-245. Kind of test: Growth inhibition of K27M knock-out human BT-245 cells at 4 uM assessed as normalized cell index after 7 days by Alamar blue assay relative to control. It counts as functional. Particulars: time 7 day. In a few lines:
as §1

Test [6] relates to BT-245. Kind of test: Growth inhibition of K27M knock-out human BT-245 cells at 1.5 uM assessed as normalized cell index after 7 days by Alamar blue assay relative to control. It counts as functional. Particulars: time 7 day. In a few lines: as §1
For test [7], the system named is BT-245. Kind of test: Growth inhibition of K27M knock-out human BT-245 cells at 7 uM assessed as normalized cell index after 7 days by Alamar blue assay relative to control. The format is functional. The note with it: time 7 day. A digest of the protocol:
as §1

Test [8] concerns the target Histone-lysine N-methyltransferase EZH2 (Homo sapiens) (UniProt Q15910). Kind of test: Inhibition of EZH2 in human G477 cells assessed as decrease in H3K27me3 deposition by western blot method. The format is cell-based.
In test [9] the test system is BT-245. Kind of test: Growth inhibition of human BT-245 cells expressing mutant K27M at 10 uM assessed as normalized cell index after 7 days by Alamar blue assay relative to control. The format is functional. Particulars: time 7 day. A digest of the protocol: as §1
In test [10] the test system is BT-245. Kind of test: Growth inhibition of human BT-245 cells expressing mutant K27M at 5 uM assessed as normalized cell index after 7 days by Alamar blue assay relative to control. It counts as functional. The note with it: time 7 day. A digest of the protocol:
as §1

The subject of test [11] is BT-245. In words: Growth inhibition of K27M knock-out human BT-245 cells at 10 uM assessed as normalized cell index after 7 days by Alamar blue assay relative to control. The note with it: time 7 day. It counts as functional. A digest of the protocol:
as §1

Test [12] relates to BT-245. Kind of test: Growth inhibition of human BT-245 cells expressing mutant K27M at 1.5 uM assessed as normalized cell index after 7 days by Alamar blue assay relative to control. It counts as functional. Particulars: time 7 day. In a few lines: as §1
Test [13] relates to BT-245. Kind of test: Growth inhibition of human BT-245 cells expressing mutant K27M at 2.5 uM assessed as normalized cell index after 7 days by Alamar blue assay relative to control. The format is functional. The note with it: time 7 day. In a few lines: as §1
In test [14] the test system is BT-245. Kind of test: Growth inhibition of K27M knock-out human BT-245 cells at 8 uM assessed as normalized cell index after 7 days by Alamar blue assay relative to control. It counts as functional. The note with it: time 7 day. In a few lines: as §1
The target of test [15] is Histone-lysine N-methyltransferase EZH2 (Homo sapiens) (UniProt Q15910). In words: Inhibition of EZH2 in human BT-245 cells expressing mutant K27M assessed as decrease in H3K27me3 deposition by western blot method. It counts as cell-based.
Test [16] has as its system BT-245. Kind of test: Growth inhibition of human BT-245 cells expressing mutant K27M at 7 uM assessed as normalized cell index after 7 days by Alamar blue assay relative to control. The format is functional. The note with it: time 7 day. In a few lines:
as §1

Test [17] concerns the target Histone-lysine N-methyltransferase EZH2 (Homo sapiens) (UniProt Q15910). In words: Inhibition of EZH2 in human G477 cells assessed as decrease in H3K27me2 deposition by western blot method. It counts as cell-based.
Test [18] relates to BT-245. In words: Growth inhibition of human BT-245 cells expressing mutant K27M at 4 uM assessed as normalized cell index after 7 days by Alamar blue assay relative to control. It counts as functional. Particulars: time 7 day. In a few lines:
as §1

Test [19] deals with BT-245. In words: Growth inhibition of K27M knock-out human BT-245 cells at 3.5 uM assessed as normalized cell index after 7 days by Alamar blue assay relative to control. It counts as functional. The note with it: time 7 day. In a few lines:
as §1

Test [20] concerns BT-245. In words: Growth inhibition of K27M knock-out human BT-245 cells at 5 uM assessed as normalized cell index after 7 days by Alamar blue assay relative to control. The format is functional. Particulars: time 7 day. A digest of the protocol:
as §1

Test [21] relates to BT-245. Kind of test: Growth inhibition of human BT-245 cells expressing mutant K27M at 3.5 uM assessed as normalized cell index after 7 days by Alamar blue assay relative to control. It counts as functional. Particulars: time 7 day. In a few lines:
as §1

Test [22] relates to BT-245. In words: Growth inhibition of K27M knock-out human BT-245 cells at 0.5 to 10 uM after 7 days by Alamar blue assay. The format is functional, cell-based. The note with it: dose 0.5-10 µM, time 7.0 day. In a few lines:
as §1

Test [23] relates to BT-245. Kind of test: Growth inhibition of human BT-245 cells expressing mutant K27M at 0.5 to 10 uM after 7 days by Alamar blue assay. The format is functional, cell-based. Particulars: dose 0.5-10 µM, time 7.0 day. A digest of the protocol:
as §1

Turning to `CCCc1cc(C)[nH]c(=O)c1CNC(=O)c1cc(-c2ccc(N3CCN(C(C)C)CC3)nc2)cc2c1cnn2C(C)C`, the Activity_index in the test on BT-245 [1] came to 93.39%; in the test with BT-245 [2] it was 112.32%; in the test with BT-245 [4] it was 106.57%; in the test with BT-245 [5], 109.66%; with BT-245 [6], 107.71%; in the test on BT-245 [7] it was 106.11%. The Activity_index came to 27.95% in the test with BT-245 [9]; 73.66% in the test on BT-245 [10]; 50.02% in the test with BT-245 [11]; 93.5% with BT-245 [12]; 96% in the test with BT-245 [13]; 63.65% in the test with BT-245 [14]. Further, the Activity_index is on record as 25.18% in the test on BT-245 [16]; 85.7% in the test on BT-245 [18]; 97.97% in the test on BT-245 [19]; 108.08% in the test on BT-245 [20]; 92.89% in the test on BT-245 [21]. Moreover, the inhibition result in test [3], in test [8], in [15] and in [17] was “Active” each time.
For the compound `CCCc1cc(C)[nH]c(=O)c1CNC(=O)c1cc(-c2ccnc(N3CCN(C)CC3)c2)cc2c1cnn2C(C)C`, the result in the test with BT-245 [22] and with BT-245 [23] was Active.
